Shown are actives, neighbours in structure and some others; about 5.7% of the full set was active somewhere.
T cruzi inh: inhibitors of intracellular T. cruzi growth, primary screen, luminescence, NIH3T3 host cells | T. cruzi beta-gal in NIH3T3, 90 h | actives 1.4% (n = 300,000) | AID 1885, 2009 | inhibition, % (no concentration beside the values);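 active means mean inhibition across valid replicates above about 55%, limit read from the data; inconclusive means mean below that limit but half or more replicates reach it; inactive means mean below it, under half of replicates reach it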;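 further: signal also drops with host cell toxicity which is not excluded here; 0% = plate median of DMSO wells and 100% = zero luminescence signal; higher percent means less beta-gal luminescence so fewer parasites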
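System: Mouse NIH/3T3 fibroblasts infected with β-gal-expressing T. cruzi Tulahuen C4 | Quantity: NIH/3T3 cells, 5,000 per well | Reagent: 5000 reporter trypomastigotes per well | Dosing: Compound pinned at 50 nL/well, DMSO | Schedule: 3 h host attachment, then at least 90 h co-culture | Detection: GalScreen luminescence, 60 min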
Mdm2-MdmX inh: inhibitors of human Mdm2-MdmX association, primary screen, cell-based, luminescence, split luciferase, SaOS-2, uHTS; Protein Mdm4 (Homo sapiens) + E3 ubiquitin-protein ligase Mdm2 (Homo sapiens), …; SaOS-2 split-luciferase Mdm2/MdmX complementation; inhibition, % at 8 µM; actives 3% (n = 330,000); AID 485346, 2010;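 active means inhibition of at least 50% at 8 µM in the primary screen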
Calb FLC: C. albicans growth inhibition with fluconazole, primary screen, CaCi-2 strain, Alamar Blue fluorescence | C. albicans CaCi-2 + fluconazole, 48 h | growth inhibition, % (concentration not given with the values) | actives 0.57% (n = 300,000);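 active means growth inhibition above about 58% in most replicates, limit read from the data, passing the limit was not always enough; inconclusive means exactly half the replicates above a set limit; inactive means most replicates below a set limit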;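 further: all wells also contain fluconazole at 8 µg/ml as a sub-toxic cotreatment; 0% = median of DMSO wells and 100% = median of geldanamycin control wells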
CSC inhib: cancer stem cell viability inhibitors, primary screen, luminescence. cancer stem cell-like cells viability. inhibition, % at 7.5 µM. actives 1.1% (n = 300,000); in the data active means inhibition above about 75%; inconclusive means no clear call, values can overlap the other calls; tested in HMLE shEcad cells
SKKanGAS inh: S. pyogenes SKKanGAS growth inhibitors in kanamycin, primary screen, streptokinase expression inhibitor project, SKKanGAS strain, BacTiter-Glo luminescence | AID 1662, 2009 | actives 1.3% (n = 300,000) | 6 h | inhibition, % at 7.5 µM;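 active means mean replicate score, as percent of positive control median, at least 50; inconclusive means mean below 50 but one replicate at or above 50; inactive means mean and every replicate below 50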;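 further: strain carries kanamycin resistance gene driven by streptokinase promoter and grows in 40 µg/ml kanamycin; loss of luminescence reflects streptokinase promoter inhibition or plain growth inhibition; 0% = median of DMSO wells and 100% = positive control at its reference dose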
Beta apoptosis: inhibitors of cytokine-induced beta cell apoptosis, primary screen, luminescence. INS-1E cytokine-induced death, ATP luminescence, 48 h; percent of positive-control rescue, neutral wells zero. protection from apoptosis, % (no concentration beside the values). actives 0.8% (n = 300,000). AID 435005, 2010;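 active means Every replicate reaches about 75%, or at least half do and their mean reaches it too, limit read from the data; inconclusive means At least half of replicates reach the limit but their mean does not; inactive means Under half of replicates reach the limit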;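 further: 0% = cytokine-treated negative control wells and 100% = positive control rescue; higher means more ATP so stronger rescue from cytokine killing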
Mdm2 MdmX conf: Mdm2-MdmX complex disruptors, retested hits, confirmation, luminescence, single concentration. inhibition, % at 8 µM. Mdm2-MdmX binding, luminescent assay. actives 55% (n = 10,000). shares compounds with Mdm2-MdmX inh; in the data active means inhibition above about 40%
FLuc counter: full-length luciferase signal inhibition, confirmation, counter-screen for Mdm2/MdmX interaction inhibitor project, cell-based, single concentration, SaOS-2 | shares compounds with Mdm2-MdmX inh | inhibition, % at 8 µM | SaOS-2 full-length luciferase counterscreen, luminescence | actives 77% (n = 6,200);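 active means mean inhibition at 8 µM reaching about 37%, which flags the compound as non-specific, limit read from the data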;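 further: p53-null SaOS-2 cells with luciferase driven by a doxycycline-inducible promoter; compound on cells about two nights before reading with doxycycline added after day one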
* hit, by the source's call; ? = inconclusive; nt = not tested or not shown.

SMILES | T cruzi inh | Mdm2-MdmX inh | Calb FLC | CSC inhib | SKKanGAS inh | Beta apoptosis | Mdm2 MdmX conf | FLuc counter
COc1ccc(CCNc2cc(N3CCN(C(=O)c4ccccc4F)CC3)ccc2[N+](=O)[O-])cc1OC | 11.3 | 53.0* | -1.8 | 23.0 | 20.3 | 103.7* | 35.2 | 78.9*
COc1ccc(COc2ccsc2C(=O)Nc2ccc(Cl)c(Cl)c2)cc1 | -11.5 | 76.4* | -15.2 | 16.6 | -0.5 | -4.8 | 6.5 | nt
C[C@@H]1CN([C@H](C)CO)C(=O)c2cc(NC(=O)Cc3ccccc3)ccc2O[C@H]1CN(C)Cc1ccc(Oc2ccccc2)cc1 | nt | 72.5* | nt | 66.2 | nt | 15.7 | 26.2 | nt
COc1cc(C(=O)Nc2nc(C)c(Cc3ccc4c(c3)OCO4)s2)cc(OC)c1OC | 5.7 | 79.2* | 5.7 | 56.3 | -0.6 | 43.3 | 67.4* | 75.8*
COc1ccc(NC(=O)CSc2nc3ccc(Nc4nc(N5CCOCC5)nc(N5CCOCC5)n4)cc3s2)cc1 | 41.4 | 85.1* | 2.9 | 39.0 | 12.2 | nt | 49.4* | 36.7*
O=C(CCc1ccc(O)c(O)c1)N/N=C/c1ccc2c(c1)OCO2 | -5.4 | -9.2 | 22.1 | 6.4 | 7.3 | 1.1 | nt | nt
CCCNC(=O)CN1CCC(c2nc3ccccc3[nH]2)CC1 | -6.6 | -13.4 | 0.9 | -15.7 | -4.7 | -3.2 | nt | nt
NC(=O)N/N=C/c1cn(-c2ccccc2)nc1-c1ccccc1 | 2.0 | -13.0 | 8.8 | 20.3 | 0.0 | 9.0 | nt | nt
CSc1ccc(C(=O)C2CCCN(C(=O)c3ccc4c(c3)no[n+]4[O-])C2)cc1 (stereo not given) | 20.1 | 9.8 | 0.1 | 13.4 | -13.9 | -3.5 | nt | nt
COc1ccc(-n2nc(C(=O)NCC(=O)NCc3ccc(F)cc3)c3ccccc3c2=O)cc1OC | -3.6 | 80.3* | -5.2 | nt | -1.6 | 6.4 | 8.8 | nt
CCNC(=O)c1cc2c(=O)n3cccc(C)c3nc2n(Cc2ccc(C)cc2)c1=N | 12.6 | 48.7 | -9.1 | -9.2 | 2.3 | 7.7 | nt | nt
COc1ccc(-c2ccc3c(c2)S(=O)(=O)c2cccc(C(=O)NCCOc4ccccc4Cl)c2C3=O)cc1OC | nt | 95.3* | nt | nt | nt | 91.0* | 27.9 | nt
COC(=O)c1ccc(Nc2cc(C)nc3ccccc23)cc1 | 8.5 | 100.2* | -2.2 | 38.9 | -2.5 | 20.3 | 65.2* | 52.1*
Cc1ccc(-c2ccc(/C=N\NC(=O)c3cc4c(ccc5ccccc54)o3)o2)cc1[N+](=O)[O-] | 7.7 | 94.0* | 3.3 | -3.4 | -2.2 | 23.1 | 33.6 | nt
COc1ccc(C(=O)NC2CCCc3c2cnn3-c2cc(F)cc(F)c2)c(OC)c1OC (stereo not given) | 18.2 | 52.6* | 2.5 | 25.8 | 7.6 | 2.5 | 47.1* | 57.1*
COC(=O)c1sccc1NC(=O)CC1C(=O)NCCN1C(=O)c1ccc(C)c(C)c1 (stereo not given) | 1.3 | -22.3 | -5.1 | 4.6 | -7.0 | -3.1 | nt | nt
CCC(CO)NCC(O)COCc1ccc2c(c1)OCO2 (stereo not given) | 5.8 | -0.9 | -6.2 | -11.3 | -0.5 | -0.8 | nt | nt
O=C(O)c1ccc(S(=O)(=O)Nc2cccc(CP(=O)(c3ccccc3)c3ccccc3)c2)cc1 | 0.0 | 7.3 | 2.8 | -16.5 | -3.6 | -1.6 | nt | nt
CCC(Oc1ccccc1)C(=O)Nc1cc(C(F)(F)F)ccc1N1CCOCC1 (stereo not given) | 3.2 | -4.7 | 3.1 | 10.1 | -9.4 | -2.3 | nt | nt
